The source made the active and inactive calls. The rule behind the calls is not given here. Residues, ends and D or L forms follow the SMILES beside them. *: point of attachment. Adamantane1carbonyl = O=C(C12CC3CC(CC(C3)C1)C2)*; OtBu = CC(C)(C)O*

Assay [1] concerns the target T1, Sodium channel protein type 8 subunit alpha (Homo sapiens, UniProt Q9UQD0). The experiment in a line: Modulation of recombinant human Nav1.6 C-terminal tail (1763 to 1976 residues) expressed in HEK293 cells assessed as peak current density at 30 uM incubated for 30 mins by whole cell patch clamp electrophysiology assay (reference value: -50.1 +/- 3.1 pA/pF). It is filed as cell-based. Summed up: (§1)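 Stable HEK-Nav1.6 cells without FGF14, incubated at least 30 min in extracellular solution (mM: 140 NaCl, 3 KCl, 1 MgCl2, 1 CaCl2, 10 HEPES, 10 glucose, pH 7.3) with compound (10 or 30 μM) or 0.1% DMSO. Whole-cell recording with Cs-methanesulfonate/EGTA/NaCl/HEPES pipette solution, 70–80% compensation. Steps −100 to +60 mV; tau measured at −10 mV. Student's t-test.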

In assay [2] the target is T1, Sodium channel protein type 8 subunit alpha. Nature of the assay: Modulation of recombinant human Nav1.6 C-terminal tail (1763 to 1976 residues) expressed in HEK293 cells assessed as peak current density at 10 uM incubated for 30 mins by whole cell patch clamp electrophysiology assay (reference value: -50.1 +/- 3.1 pA/pF). The settings on record: filed as modulator. It is filed as cell-based. An outline of the steps: as §1
A general note: Patch clamp records ionic current or voltage across a cell membrane.

Assay [3] has as its target T2, Fibroblast growth factor 14/SCN8A (Homo sapiens) (UniProt Q9UQD0+Q92915). Nature of the assay: Modulation of recombinant human Nav1.6 C-terminal tail (1763 to 1976 residues)-FGF14 (64 to 252 residues) protein-protein interaction expressed in HEK293 cells assessed as half activation voltage at 10 uM incubated for 30 mins by cell patch clamp electrophysiology assay (reference value: -21.4 +/- 1 mv). Type of assay: cell-based. Summed up: (§2)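 HEK-Nav1.6 cells transiently transfected with FGF14 using Lipofectamine 2000, then exposed at least 30 min to 10 μM compound or 0.1% DMSO in the pH 7.3 HEPES extracellular solution. Whole-cell patch clamp with Cs-methanesulfonate internal solution, 70–80% capacitance and series-resistance compensation. Test steps from −100 to +60 mV. Student's t-test used.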

The subject of assay [4] is HEK293. Nature of the assay: Modulation of recombinant human FGF141b (1 to 252 residues)-recombinant human Nav1.6 C-terminal tail (1763 to 1976 residues) protein-protein interaction expressed in HEK293 cells assessed as relative luminescence value at 50 uM measured at 2 mins interval for 20 mins by split-luciferase complementation assay relative to control. Type of assay: cell-based. As to conditions: filed as modulator, time min 2-20. Summed up:
(§3)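 Double-stable HEK293 line expressing CLuc-FGF14 and CD4-Nav1.6-C-tail-NLuc, kept on G418 and puromycin. Cells seeded for 24 h, then given compound for 1 h in serum-free, phenol red-free DMEM/F12 with a final 0.5% DMSO: 50 μM for screening, 0.25–100 μM over eight concentrations for dose-response; n = 4. D-luciferin added and read every 2 min for 20 min at 37 °C. Peak luminescence expressed as percent of per-plate DMSO mean (n = 32). IC50 from four-parameter nonlinear fit. At least 3 experiments.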

Assay [5] addresses T1, Sodium channel protein type 8 subunit alpha. Nature of the assay: Modulation of recombinant human Nav1.6 C-terminal tail (1763 to 1976 residues) expressed in HEK293 cells assessed as long-term inactivation at depolarization cycle 4 at 10 uM incubated for 30 mins by whole cell patch clamp electrophysiology assay (reference value: 0.75 +/- 0.05). As to conditions: filed as modulator. It is filed as cell-based.

The nature of assay [6]: Modulation of recombinant human FGF141b (1 to 252 residues)-recombinant human Nav1.6 C-terminal tail (1763 to 1976 residues) protein-protein interaction expressed in HEK293 cells measured at 2 mins interval for 20 mins by split-luciferase complementation assay. Type of assay: cell-based. Summed up: as §3
The target in assay [7] is T2, Fibroblast growth factor 14/SCN8A (Homo sapiens). The experiment in a line: Modulation of recombinant human Nav1.6 C-terminal tail (1763 to 1976 residues)-FGF14 (64 to 252 residues) protein-protein interaction expressed in HEK293 cells assessed as long-term inactivation at depolarization cycle 2 at 10 uM incubated for 30 mins by cell patch clamp electrophysiology assay (reference value: 1 +/- 0.02). It is filed as cell-based. The settings on record: filed as modulator. Summed up: as §2

The target is the same in assay [8]. The experiment in a line: Modulation of recombinant human Nav1.6 C-terminal tail (1763 to 1976 residues) -FGF14 (64 to 252 residues) protein-protein interaction expressed in HEK293 cells assessed as long-term inactivation at depolarization cycle 4 at 10 uM incubated for 30 mins by cell patch clamp electrophysiology assay (reference value: 0.98 +/- 0.06). The settings on record: filed as modulator. Type of assay: cell-based.

Assay [9] addresses T3, Fibroblast growth factor 14 (Homo sapiens) (UniProt Q92915).
T3 sequence (whole entry): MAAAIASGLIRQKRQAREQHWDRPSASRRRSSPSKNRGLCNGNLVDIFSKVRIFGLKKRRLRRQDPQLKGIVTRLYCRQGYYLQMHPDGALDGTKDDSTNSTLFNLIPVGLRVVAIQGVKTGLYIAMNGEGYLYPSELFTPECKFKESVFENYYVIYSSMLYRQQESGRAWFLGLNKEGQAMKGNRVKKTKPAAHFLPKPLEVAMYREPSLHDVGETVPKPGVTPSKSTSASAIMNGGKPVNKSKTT
The experiment in a line: Binding affinity to human recombinant FGF14 expressed in Escherichia coli BL21 assessed as association rate constant by SPR analysis. The settings on record: filed as modulator. An outline of the steps: (§4)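 Biacore T100 runs with FGF14 (17,896 RU) or Nav1.6 C-tail (6,800 RU) amine-coupled on CM5 at pH 5.5. Compounds at 0.195–200 μM in PBS, 0.005% Tween-20, 2% DMSO; 50 μL/min at 25 °C. 120 s association, 150 s dissociation, DMSO calibration, blank subtraction. Rates from a Langmuir 1:1 fit; KD averages the kinetic and steady-state values. At least duplicate experiments.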
(SPR reads the build-up and loss of mass on a sensor chip optically.)

In assay [10] the target is T2, Fibroblast growth factor 14/SCN8A (Homo sapiens). Nature of the assay: Modulation of recombinant human Nav1.6 C-terminal tail (1763 to 1976 residues)-FGF14 (64 to 252 residues) protein-protein interaction expressed in HEK293 cells assessed as long-term inactivation at depolarization cycle 3 at 10 uM incubated for 30 mins by cell patch clamp electrophysiology assay (reference value: 0.99 +/- 0.04). Type of assay: cell-based. The settings on record: filed as modulator. Summed up:
as §2

Assay [11] deals with T1, Sodium channel protein type 8 subunit alpha. Nature of the assay: Binding affinity to human recombinant Nav1.6 C-terminal domain expressed in Escherichia coli BL21 assessed as association rate constant by SPR analysis. The settings on record: filed as modulator. Summed up:
as §4

Assay [12] deals with T3, Fibroblast growth factor 14 (Homo sapiens). Nature of the assay: Binding affinity to human recombinant FGF14 expressed in Escherichia coli BL21 assessed as dissociation rate constant by SPR analysis. As to conditions: filed as modulator. An outline of the steps: as §4
Assay [13] concerns the target T1, Sodium channel protein type 8 subunit alpha. The experiment in a line: Binding affinity to human recombinant Nav1.6 C-terminal domain expressed in Escherichia coli BL21 assessed as assessed as induction of protein denaturation by measuring change in melting temperature at 10 uM by fluorescent dye based thermal shift assay. As to conditions: filed as modulator, dose 50.0 µM.

Assay [14] relates to HEK293. The experiment in a line: Inhibition of full-length Photinus pyralis luciferase transfected in HEK293 cells at 25 uM incubated for 1 hrs by split-luciferase complementation assay. It is filed as cell-based. An outline of the steps: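 HEK293 cells transfected with full-length Photinus pyralis luciferase, then treated 1 h with 25 μM compound (n = 4) or 0.5% DMSO (n = 32). Luminescence read after D-luciferin addition, as in the LCA, normalized to per-plate DMSO controls. One-way ANOVA with Dunnett's test.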

For assay [15], the target named is T2, Fibroblast growth factor 14/SCN8A (Homo sapiens). Nature of the assay: Modulation of recombinant human Nav1.6 C-terminal tail (1763 to 1976 residues)-FGF14 (64 to 252 residues) protein-protein interaction expressed in HEK293 cells assessed as peak current density at 10 uM incubated for 30 mins by whole cell patch clamp electrophysiology assay (reference value: -19.3 +/- 1.3). It is filed as cell-based. Summed up:
as §2

T1 sequence (Q9UQD0 whole entry, looked up, the tested form may be a part): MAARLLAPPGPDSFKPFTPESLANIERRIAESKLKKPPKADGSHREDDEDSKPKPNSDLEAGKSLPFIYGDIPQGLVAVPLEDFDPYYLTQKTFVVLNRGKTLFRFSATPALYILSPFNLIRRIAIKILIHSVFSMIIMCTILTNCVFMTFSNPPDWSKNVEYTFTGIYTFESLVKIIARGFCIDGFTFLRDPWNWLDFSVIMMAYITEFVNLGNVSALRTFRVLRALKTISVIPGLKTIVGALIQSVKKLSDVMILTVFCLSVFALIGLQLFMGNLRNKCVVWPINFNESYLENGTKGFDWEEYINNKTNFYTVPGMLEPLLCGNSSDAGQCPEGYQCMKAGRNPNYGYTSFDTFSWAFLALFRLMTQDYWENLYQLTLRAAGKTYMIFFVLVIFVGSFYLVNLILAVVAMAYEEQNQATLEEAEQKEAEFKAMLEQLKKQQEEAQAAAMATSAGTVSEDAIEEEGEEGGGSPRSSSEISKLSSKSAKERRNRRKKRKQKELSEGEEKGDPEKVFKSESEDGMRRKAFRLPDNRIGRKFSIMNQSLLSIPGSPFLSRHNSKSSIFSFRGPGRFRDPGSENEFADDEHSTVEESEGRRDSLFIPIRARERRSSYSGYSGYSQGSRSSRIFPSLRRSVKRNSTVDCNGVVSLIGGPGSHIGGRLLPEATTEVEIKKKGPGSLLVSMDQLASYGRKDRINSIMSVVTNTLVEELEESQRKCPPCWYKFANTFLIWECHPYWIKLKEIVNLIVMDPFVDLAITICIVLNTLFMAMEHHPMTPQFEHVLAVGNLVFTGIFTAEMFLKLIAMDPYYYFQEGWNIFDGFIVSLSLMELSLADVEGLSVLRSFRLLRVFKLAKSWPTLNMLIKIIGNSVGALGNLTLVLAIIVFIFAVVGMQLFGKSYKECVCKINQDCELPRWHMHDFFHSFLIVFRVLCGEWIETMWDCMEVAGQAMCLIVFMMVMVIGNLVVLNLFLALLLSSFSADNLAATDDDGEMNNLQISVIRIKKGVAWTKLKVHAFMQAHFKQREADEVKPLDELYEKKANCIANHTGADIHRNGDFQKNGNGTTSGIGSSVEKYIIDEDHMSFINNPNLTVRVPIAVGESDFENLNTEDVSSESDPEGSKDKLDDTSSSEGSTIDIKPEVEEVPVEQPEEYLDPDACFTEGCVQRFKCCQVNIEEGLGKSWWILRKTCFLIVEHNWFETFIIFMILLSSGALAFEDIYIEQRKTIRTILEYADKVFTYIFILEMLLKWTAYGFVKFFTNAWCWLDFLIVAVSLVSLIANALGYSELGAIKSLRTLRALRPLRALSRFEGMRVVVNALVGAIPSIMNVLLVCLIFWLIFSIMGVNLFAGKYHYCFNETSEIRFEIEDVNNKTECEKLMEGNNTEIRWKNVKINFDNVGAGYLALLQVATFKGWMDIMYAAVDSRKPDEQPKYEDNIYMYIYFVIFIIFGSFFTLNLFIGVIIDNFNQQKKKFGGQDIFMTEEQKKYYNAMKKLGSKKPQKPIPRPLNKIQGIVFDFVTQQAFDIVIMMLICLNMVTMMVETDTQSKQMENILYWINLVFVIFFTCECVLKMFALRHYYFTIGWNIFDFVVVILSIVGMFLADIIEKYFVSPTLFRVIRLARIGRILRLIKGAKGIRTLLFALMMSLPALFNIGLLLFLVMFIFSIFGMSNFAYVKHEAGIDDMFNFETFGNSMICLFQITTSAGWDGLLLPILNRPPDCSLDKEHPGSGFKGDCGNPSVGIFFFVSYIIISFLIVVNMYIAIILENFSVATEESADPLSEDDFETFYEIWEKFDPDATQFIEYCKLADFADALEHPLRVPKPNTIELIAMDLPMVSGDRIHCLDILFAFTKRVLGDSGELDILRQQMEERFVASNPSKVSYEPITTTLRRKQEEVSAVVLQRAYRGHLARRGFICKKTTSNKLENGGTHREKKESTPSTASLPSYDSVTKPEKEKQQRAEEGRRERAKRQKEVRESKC
T2 sequence (Q9UQD0 whole entry, looked up, one chain of several, the tested form may be a part): as the sequence (Q9UQD0 whole entry, looked up, the tested form may be a part) above

By IC50 is commonly meant the concentration that gives 50% inhibition. The term ΔTm denotes the shift of the melting midpoint relative to a reference. Turning to `COC(=O)[C@@H](NC(=O)[C@H](CCC(=O)OC(C)(C)C)NC(=O)[C@H](CC(C)C)NC(=O)[C@@H]1CCCN1C(=O)C12CC3CC(CC(C3)C1)C2)C(C)C` (Adamantane1carbonyl-PLE(OtBu)V-OMe), the Activity in assay [1] was -17.9 pA/pF; in [2], -25.8 pA/pF; in assay [3], -21.6 mV; in the assay on HEK293 [4] it was 4.7%; in assay [5], 0.7; in assay [7] it was 0.86. For the same compound, the Activity in assay [8] is 0.75; in assay [10], 0.81; in assay [15], -38.8 pA/pF. The IC50 in [6] came out at 20.4 µM. The K in assay [9] is 4.66 10^3/M/s; in [11], 6.23 10^4/M/s; in assay [12], 9.33 10^-3/s. Besides, the ΔTm in [13] is -4.64 °C. For the same compound, the inhibition result in the assay on HEK293 [14] was “inactive”.

The record behind these values is ChEMBL document CHEMBL4699573, “Design, Synthesis, and Pharmacological Evaluation of Analogues Derived from the PLEV Tetrapeptide as Protein-Protein Interaction Modulators of Voltage-Gated Sodium Channel 1.6” (J Med Chem, 2020).
